The species named for data set [1] is Mus musculus. Conditions: C57BL/6, 10 mg/kg.
Data set [2] concerns Mus musculus. As to the kind of experiment: Upregulation of CXCR4 mRNA expression in SCID mouse xenografted with human SUDHL4 cells at 5 to 10 mg/kg, iv administered 3 days once for 15 days by qPCR analysis. It counts as functional, organism-based. Put shortly: (§1)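 Male SCID mice, 6 weeks old, received 1 × 10⁷ SUDHL4 cells s.c. At about 100 mm³, mice were randomized (n = 7) to vehicle (20% 2-hydroxypropyl-β-cyclodextrin) or 5 or 10 mg/kg every 3 days i.v. for 15 days. Body weight and caliper volume (L × W² × 0.52) were recorded every 3 days. At sacrifice, tissues were fixed in 4% paraformaldehyde and paraffin-embedded for H&E or Ki67 IHC. Tumor mRNA was assayed by qPCR.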

Data set [3] deals with SUD4. As to the kind of experiment: Antitumor activity against human SUDHL4 cells xenografted in SCID mouse assessed as reduction in Ki67 expression in tumor at 5 mg/kg, iv administered 3 days once for 15 days by Ki67-staining based immunohistochemistry. The format is functional, organism-based. Put shortly: as §1
Background: Xenograft models place foreign cells or tissue in a host animal.

Another data set relates to OCI-Ly7. In words: Antiproliferative activity against human OCI-LY7 cells assessed as reduction in cell viability incubated for 72 hrs by CCK8 assay. The conditions noted are these: OCI-Ly7, 72 h. (Formazan colour is commonly taken as a measure of viable cells.)
Data set [4] has as its system SUD4. In words: Antiproliferative activity against human SUDHL4 cells assessed as reduction in cell viability incubated for 72 hrs by CCK8 assay. Conditions: SU-DHL-4, 72 h.
The subject of data set [5] is SUD4. In words: Antiproliferative activity against human SUDHL4 cells assessed as living cells and S phase cells at 2.5 uM incubated for 48 hrs by Edu based flow cytometry analysis (reference value: 48.3%). In general terms: A flow cytometer gives signals particle by particle.
Data set [6] is described as follows: Metabolic stability in human liver assessed as intrinsic clearance. It counts as ADME, tissue-based. Conditions: read-out: CLH. An outline of the steps: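 Incubation with human liver microsomes. Intrinsic clearance was scaled to liver using 45 mg microsomal protein per g liver and 20 g liver per kg body weight. Half-life was also determined.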
The subject of data set [7] is SUD4. In words: Antiproliferative activity against human SUDHL4 cells assessed as living cells and S phase cells at 1.25 uM incubated for 48 hrs by Edu based flow cytometry analysis (reference value: 48.3%).
The test system of data set [8] is SUD4. In words: Antiproliferative activity against human SUDHL4 cells assessed as living cells and S phase cells at 0.625 uM incubated for 48 hrs by Edu based flow cytometry analysis (reference value: 48.3%).
Data set [9] concerns SUD4. As to the kind of experiment: Induction of apoptosis in human SUDHL4 cells assessed as early apoptotic cells at 1.25 uM incubated for 48 hrs by annexin V-FITC and propidium iodide staining based flow cytometry analysis (reference value: 2.62%). It counts as functional.
A further data set relates to Farage. Conditions: Homo sapiens, 0.25 to 2 uM.
Data set [10] relates to Toledo. Conditions: Homo sapiens, 0.25 to 2 uM.
Data set [11] has as its system Toledo. In words: Effect on CD69 mRNA expression in BCL6-negative human Toledo cells at 1.25 to 5 uM incubated for 24 hrs by RT-PCR analysis. The format is functional, cell-based. An outline of the steps:
(§2)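 Toledo cells (BCL6-independent) were exposed to 1.25, 2.50 or 5.00 μM for 24 h, then mRNA was collected. Target-gene transcripts were quantified by real-time quantitative PCR against vehicle control.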

Data set [12] deals with Toledo. In words: Effect on CXCR4 mRNA expression in BCL6-negative human Toledo cells at 1.25 to 5 uM incubated for 24 hrs by RT-PCR analysis. The format is functional, cell-based. Put shortly:
as §2

Data set [13] deals with Toledo. As to the kind of experiment: Effect on p53 mRNA expression in BCL6-negative human Toledo cells at 1.25 to 5 uM incubated for 24 hrs by RT-PCR analysis. The format is functional, cell-based. An outline of the steps:
as §2

A short description of data set [14]: Metabolic stability in human liver microsomes assessed as compound remaining measured after 60 mins. It counts as ADME, Microsome. The conditions noted are these: read-out: Stability.
Data set [15] can be described thus: Toxicity in SCID mouse xenografted with human SUDHL4 cells assessed as adverse effect on lungs morphology at 5 to 10 mg/kg, iv administered 3 days once for 15 days by H and E staining analysis. The format is organism-based. Conditions: in vivo. Put shortly:
as §1

Data set [16] concerns Toledo. In words: Antiproliferative activity against BCL6-negative human Toledo cells assessed as reduction in cell viability incubated for 72 hrs by CCK8 assay.
Data set [17] concerns SUD4. As to the kind of experiment: Antitumor activity against human SUDHL4 cells xenografted in SCID mouse assessed as reduction in tumor volume at 5 mg/kg, iv administered 3 days once for 15 days and measured every 3 days by caliper analysis. It counts as functional, organism-based. An outline of the steps: as §1

Each structure is given as a SMILES string. The source made the active and inactive calls. The rule behind the calls is not given here.

One may read the IC50 as the concentration that gives 50% inhibition. Consider `COc1cc(Nc2nc(N3C[C@@H](C)N[C@@H](C)C3)ncc2F)ccc1NC(=O)c1ccc(C2=CCCC2)s1`, for which the inhibition result in the data set filed under Mus musculus [1] was “Active”. Also, the outcome with Mus musculus [2], in the data set on SUD4 [3] and in the data set on SUD4 [17] was Active. For the same molecule, the 50% inhibitory concentration (IC50) in the data set on OCI-Ly7 came out at 1620 nM; with SUD4 [4] it was 920 nM; in the data set on Toledo [16], 3250 nM. Besides, the Activity is listed as 6.6% in the data set on SUD4 [5]; 12.5% in the data set on SUD4 [7]; 27.3% with SUD4 [8]; 3.57% in the data set with SUD4 [9]; “Non-Toxic” in data set [15]. In addition, in [6], the CLint scaled is less than 38 mL/min/kg. For the same molecule, the inhibition result in the data set with Farage and in the data set on Toledo [10] was “inactive” in each case. Further, the result in the data set on Toledo [11], with Toledo [12] and in the data set with Toledo [13] was inactive. For the same molecule, the remaining at 1 h in data set [14] amounted to 102%.

Source of the values: ChEMBL document CHEMBL4376875, “Synthesis and Biological Evaluation of B-Cell Lymphoma 6 Inhibitors of N-Phenyl-4-pyrimidinamine Derivatives Bearing Potent Activities against Tumor Growth” (J Med Chem, 2020).
